Results: ChEMBL document CHEMBL1123844, “Synthesis of new antiinflammatory steroidal 20-carboxamides: (20R)- and (20S)-21-(N-substituted amino)-11 beta,17,20-trihydroxy-3,21-dioxo-1,4- pregnadiene” (J Med Chem, 1987)

test system: not listed separately; assay: Octanol- water partition coefficient was determined.

SMILES | Partition coefficient
CNC(=O)[C@@H](O)[C@@]1(O)CC[C@H]2[C@@H]3CCC4=CC(=O)C=C[C@]4(C)[C@H]3[C@@H](O)C[C@@]21C | 8.6
C[C@]12C=CC(=O)C=C1CC[C@@H]1[C@@H]2[C@@H](O)C[C@@]2(C)[C@H]1CC[C@]2(O)C(=O)CO [PREDNISOLONE] | 30
C[C@]12C=CC(=O)C=C1CC[C@@H]1[C@@H]2[C@@H](O)C[C@@]2(C)[C@H]1CC[C@]2(O)[C@@H](O)C(=O)NCc1ccccc1 | 32.5

test system: Rattus norvegicus; assay: Tested for topical antiinflammatory activity in the croton oil ear edema assay; assay type: functional; parameters: concentration or dose not given beside the values
Procedure, shortened: (§1)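 Male Sprague–Dawley rats (100–200 g), acclimated 1 week. Baseline ear thickness was measured. Steroid at 0.75 mg/ear went to both ears, then 30 min later 50 μL 5% croton oil in acetone. Thickness was remeasured at 5 h. Mean change ± SEM, n=5; % inhibition vs vehicle controls, Student's t test.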

SMILES | Inhibition [%]
CNC(=O)[C@@H](O)[C@@]1(O)CC[C@H]2[C@@H]3CCC4=CC(=O)C=C[C@]4(C)[C@H]3[C@@H](O)C[C@@]21C | 24.5
C[C@]12C=CC(=O)C=C1CC[C@@H]1[C@@H]2[C@@H](O)C[C@@]2(C)[C@H]1CC[C@]2(O)C(=O)CO [PREDNISOLONE] | 68.6
C[C@]12C=CC(=O)C=C1CC[C@@H]1[C@@H]2[C@@H](O)C[C@@]2(C)[C@H]1CC[C@]2(O)[C@@H](O)C(=O)NCc1ccccc1 | 42.6
CCNC(=O)[C@@H](O)[C@@]1(O)CC[C@H]2[C@@H]3CCC4=CC(=O)C=C[C@]4(C)[C@H]3[C@@H](O)C[C@@]21C | 33.8
CCNC(=O)[C@H](O)[C@@]1(O)CC[C@H]2[C@@H]3CCC4=CC(=O)C=C[C@]4(C)[C@H]3[C@@H](O)C[C@@]21C | 34.6

species on record: Rattus norvegicus; assay: Compound was evaluated for antiinflammatory activity in granuloma bioassay and measured as body weight gain; assay type: functional
Procedure, shortened: (§2)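 Male Sprague–Dawley rats (100–200 g), acclimated 1 week under controlled lighting. Each rat got one cotton pellet (35 ± 1 mg) loaded with 2 mg steroid in acetone and one vehicle pellet; controls got two vehicle pellets. Rats were killed 7 days later. Readouts: thymus and adrenal weights, initial/final body weight, plasma corticosterone by 3H radioimmunoassay of cardiac blood. Mean ± SEM, n=6, Student's t test.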

SMILES | Body weight gain [g]
CNC(=O)[C@@H](O)[C@@]1(O)CC[C@H]2[C@@H]3CCC4=CC(=O)C=C[C@]4(C)[C@H]3[C@@H](O)C[C@@]21C | 55
C[C@]12C=CC(=O)C=C1CC[C@@H]1[C@@H]2[C@@H](O)C[C@@]2(C)[C@H]1CC[C@]2(O)C(=O)CO [PREDNISOLONE] | 55
C[C@]12C=CC(=O)C=C1CC[C@@H]1[C@@H]2[C@@H](O)C[C@@]2(C)[C@H]1CC[C@]2(O)[C@@H](O)C(=O)NCc1ccccc1 | 42
CCNC(=O)[C@@H](O)[C@@]1(O)CC[C@H]2[C@@H]3CCC4=CC(=O)C=C[C@]4(C)[C@H]3[C@@H](O)C[C@@]21C | 54.7
CCNC(=O)[C@H](O)[C@@]1(O)CC[C@H]2[C@@H]3CCC4=CC(=O)C=C[C@]4(C)[C@H]3[C@@H](O)C[C@@]21C | 45.7

species on record: Rattus norvegicus; assay: Tested for inhibition of formation of granulation tissue around the cotton pellet untreated with steroid and expressed as net dry weight; assay type: functional
Procedure, shortened: (§3)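 Male Sprague–Dawley rats (100–200 g). Before implantation, the right cotton pellet (35 ± 1 mg) received 2 mg steroid in acetone and the left pellet vehicle only; controls had two vehicle pellets. After 7 days, pellets with granulation tissue were dried at 60 °C for 48 h and weighed. Net dry weight, mean ± SEM, n=6; % inhibition vs vehicle group.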

SMILES | Net dry weight [mg]
CNC(=O)[C@@H](O)[C@@]1(O)CC[C@H]2[C@@H]3CCC4=CC(=O)C=C[C@]4(C)[C@H]3[C@@H](O)C[C@@]21C | 82.8
C[C@]12C=CC(=O)C=C1CC[C@@H]1[C@@H]2[C@@H](O)C[C@@]2(C)[C@H]1CC[C@]2(O)C(=O)CO [PREDNISOLONE] | 58.2
C[C@]12C=CC(=O)C=C1CC[C@@H]1[C@@H]2[C@@H](O)C[C@@]2(C)[C@H]1CC[C@]2(O)[C@@H](O)C(=O)NCc1ccccc1 | 48.4
CCNC(=O)[C@@H](O)[C@@]1(O)CC[C@H]2[C@@H]3CCC4=CC(=O)C=C[C@]4(C)[C@H]3[C@@H](O)C[C@@]21C | 83.1
CCNC(=O)[C@H](O)[C@@]1(O)CC[C@H]2[C@@H]3CCC4=CC(=O)C=C[C@]4(C)[C@H]3[C@@H](O)C[C@@]21C | 58.1

species on record: Rattus norvegicus; assay: Evaluated for antiinflammatory activity in granuloma bioassay and expressed as relative adrenal weight; assay type: functional; procedure, shortened: as §2

SMILES | Relative adrenal weight [mg 100g-1]
CNC(=O)[C@@H](O)[C@@]1(O)CC[C@H]2[C@@H]3CCC4=CC(=O)C=C[C@]4(C)[C@H]3[C@@H](O)C[C@@]21C | 16.7
C[C@]12C=CC(=O)C=C1CC[C@@H]1[C@@H]2[C@@H](O)C[C@@]2(C)[C@H]1CC[C@]2(O)C(=O)CO [PREDNISOLONE] | 12.1
C[C@]12C=CC(=O)C=C1CC[C@@H]1[C@@H]2[C@@H](O)C[C@@]2(C)[C@H]1CC[C@]2(O)[C@@H](O)C(=O)NCc1ccccc1 | 12.4

species on record: Rattus norvegicus; assay: Evaluated for antiinflammatory activity in granuloma bioassay and expressed as relative thymus weight; assay type: functional; procedure, shortened: as §2

SMILES | Relative thymus weight [mg 100g-1]
CNC(=O)[C@@H](O)[C@@]1(O)CC[C@H]2[C@@H]3CCC4=CC(=O)C=C[C@]4(C)[C@H]3[C@@H](O)C[C@@]21C | 247
C[C@]12C=CC(=O)C=C1CC[C@@H]1[C@@H]2[C@@H](O)C[C@@]2(C)[C@H]1CC[C@]2(O)C(=O)CO [PREDNISOLONE] | 110.2
C[C@]12C=CC(=O)C=C1CC[C@@H]1[C@@H]2[C@@H](O)C[C@@]2(C)[C@H]1CC[C@]2(O)[C@@H](O)C(=O)NCc1ccccc1 | 167.1

species on record: Rattus norvegicus; assay: Tested for inhibition of formation of granulation tissue around the cotton pellet treated with steroid and expressed as net dry weight; assay type: functional; procedure, shortened: as §3

SMILES | Net dry weight [mg]
CNC(=O)[C@@H](O)[C@@]1(O)CC[C@H]2[C@@H]3CCC4=CC(=O)C=C[C@]4(C)[C@H]3[C@@H](O)C[C@@]21C | 61.6
C[C@]12C=CC(=O)C=C1CC[C@@H]1[C@@H]2[C@@H](O)C[C@@]2(C)[C@H]1CC[C@]2(O)C(=O)CO [PREDNISOLONE] | 30.7
C[C@]12C=CC(=O)C=C1CC[C@@H]1[C@@H]2[C@@H](O)C[C@@]2(C)[C@H]1CC[C@]2(O)[C@@H](O)C(=O)NCc1ccccc1 | 24
CCNC(=O)[C@@H](O)[C@@]1(O)CC[C@H]2[C@@H]3CCC4=CC(=O)C=C[C@]4(C)[C@H]3[C@@H](O)C[C@@]21C | 59.9
CCNC(=O)[C@H](O)[C@@]1(O)CC[C@H]2[C@@H]3CCC4=CC(=O)C=C[C@]4(C)[C@H]3[C@@H](O)C[C@@]21C | 36.4

test system: Rattus norvegicus; assay: Tested for topical antiinflammatory activity in the croton oil ear edema assay and was expressed as mean change in ear thickness of rats; assay type: functional; procedure, shortened: as §1

SMILES | Mean change [mm]
CNC(=O)[C@@H](O)[C@@]1(O)CC[C@H]2[C@@H]3CCC4=CC(=O)C=C[C@]4(C)[C@H]3[C@@H](O)C[C@@]21C | 0.349
C[C@]12C=CC(=O)C=C1CC[C@@H]1[C@@H]2[C@@H](O)C[C@@]2(C)[C@H]1CC[C@]2(O)C(=O)CO [PREDNISOLONE] | 0.145
C[C@]12C=CC(=O)C=C1CC[C@@H]1[C@@H]2[C@@H](O)C[C@@]2(C)[C@H]1CC[C@]2(O)[C@@H](O)C(=O)NCc1ccccc1 | 0.265
CCNC(=O)[C@@H](O)[C@@]1(O)CC[C@H]2[C@@H]3CCC4=CC(=O)C=C[C@]4(C)[C@H]3[C@@H](O)C[C@@]21C | 0.305
CCNC(=O)[C@H](O)[C@@]1(O)CC[C@H]2[C@@H]3CCC4=CC(=O)C=C[C@]4(C)[C@H]3[C@@H](O)C[C@@]21C | 0.302

species on record: Rattus norvegicus; assay: Tested for inhibition of formation of granulation tissue around the cotton pellet treated with steroid; assay type: functional; parameters: concentration or dose not given beside the values; procedure, shortened: as §3

SMILES | Inhibition [%]
CNC(=O)[C@@H](O)[C@@]1(O)CC[C@H]2[C@@H]3CCC4=CC(=O)C=C[C@]4(C)[C@H]3[C@@H](O)C[C@@]21C | 21.1
C[C@]12C=CC(=O)C=C1CC[C@@H]1[C@@H]2[C@@H](O)C[C@@]2(C)[C@H]1CC[C@]2(O)C(=O)CO [PREDNISOLONE] | 60.6
C[C@]12C=CC(=O)C=C1CC[C@@H]1[C@@H]2[C@@H](O)C[C@@]2(C)[C@H]1CC[C@]2(O)[C@@H](O)C(=O)NCc1ccccc1 | 69.3
CCNC(=O)[C@@H](O)[C@@]1(O)CC[C@H]2[C@@H]3CCC4=CC(=O)C=C[C@]4(C)[C@H]3[C@@H](O)C[C@@]21C | 23.1
CCNC(=O)[C@H](O)[C@@]1(O)CC[C@H]2[C@@H]3CCC4=CC(=O)C=C[C@]4(C)[C@H]3[C@@H](O)C[C@@]21C | 53.3

species on record: Rattus norvegicus; assay: Compound was evaluated for antiinflammatory activity in granuloma bioassay and measured as plasma corticosterone weight; assay type: functional, organism-based; procedure, shortened: as §2

SMILES | Plasma corticosterone [ng/mL]
CNC(=O)[C@@H](O)[C@@]1(O)CC[C@H]2[C@@H]3CCC4=CC(=O)C=C[C@]4(C)[C@H]3[C@@H](O)C[C@@]21C | 291
C[C@]12C=CC(=O)C=C1CC[C@@H]1[C@@H]2[C@@H](O)C[C@@]2(C)[C@H]1CC[C@]2(O)C(=O)CO [PREDNISOLONE] | 130
C[C@]12C=CC(=O)C=C1CC[C@@H]1[C@@H]2[C@@H](O)C[C@@]2(C)[C@H]1CC[C@]2(O)[C@@H](O)C(=O)NCc1ccccc1 | 101
CCNC(=O)[C@@H](O)[C@@]1(O)CC[C@H]2[C@@H]3CCC4=CC(=O)C=C[C@]4(C)[C@H]3[C@@H](O)C[C@@]21C | 288
CCNC(=O)[C@H](O)[C@@]1(O)CC[C@H]2[C@@H]3CCC4=CC(=O)C=C[C@]4(C)[C@H]3[C@@H](O)C[C@@]21C | 280

species on record: Rattus norvegicus; assay: Tested for inhibition of formation of granulation tissue around the cotton pellet untreated with steroid; assay type: functional; parameters: concentration or dose not given beside the values; procedure, shortened: as §3

SMILES | Inhibition [%]
CNC(=O)[C@@H](O)[C@@]1(O)CC[C@H]2[C@@H]3CCC4=CC(=O)C=C[C@]4(C)[C@H]3[C@@H](O)C[C@@]21C | -4.5
C[C@]12C=CC(=O)C=C1CC[C@@H]1[C@@H]2[C@@H](O)C[C@@]2(C)[C@H]1CC[C@]2(O)C(=O)CO [PREDNISOLONE] | 26.6
C[C@]12C=CC(=O)C=C1CC[C@@H]1[C@@H]2[C@@H](O)C[C@@]2(C)[C@H]1CC[C@]2(O)[C@@H](O)C(=O)NCc1ccccc1 | 38.9
CCNC(=O)[C@@H](O)[C@@]1(O)CC[C@H]2[C@@H]3CCC4=CC(=O)C=C[C@]4(C)[C@H]3[C@@H](O)C[C@@]21C | -4.9
CCNC(=O)[C@H](O)[C@@]1(O)CC[C@H]2[C@@H]3CCC4=CC(=O)C=C[C@]4(C)[C@H]3[C@@H](O)C[C@@]21C | 26.7
